Reference: ChEMBL document CHEMBL4400516, “A novel cereblon modulator for targeted protein degradation” (Eur J Med Chem, 2019)
Values belong to the molecule of their own block, whether it stands above or below them. Active and inactive are the calls of the source. The calls are words filed in the database; no cut-off is given here.

Assays:
[1] = molecular target: T1, Protein cereblon/Bromodomain-containing protein 4 (Homo sapiens, UniProt O60885+Q96SW2); assay: Induction of CRBN-mediated BRD4 degradation in human 22RV1 cells measured after 24 hrs by immunoblotting analysis; assay type: cell-based
T1 sequence (Q96SW2 whole entry, looked up, other chains not shown): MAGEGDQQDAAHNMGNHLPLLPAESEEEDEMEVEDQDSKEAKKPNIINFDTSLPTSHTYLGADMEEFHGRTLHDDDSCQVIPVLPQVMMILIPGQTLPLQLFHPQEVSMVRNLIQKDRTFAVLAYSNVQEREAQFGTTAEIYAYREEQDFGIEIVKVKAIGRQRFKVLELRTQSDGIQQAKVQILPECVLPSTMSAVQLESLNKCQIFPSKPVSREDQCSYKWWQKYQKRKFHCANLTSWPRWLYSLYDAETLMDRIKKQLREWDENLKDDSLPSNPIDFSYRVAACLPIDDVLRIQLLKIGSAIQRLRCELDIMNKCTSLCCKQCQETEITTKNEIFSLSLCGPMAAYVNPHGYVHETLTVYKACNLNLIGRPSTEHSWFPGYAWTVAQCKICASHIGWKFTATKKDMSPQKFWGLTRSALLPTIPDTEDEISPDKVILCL

NCI-H929 = assay: Antiproliferative activity against human NCI-H929 cells after 72 hrs by WST-1 assay; assay type: functional; settings: NCI-H929, 72 h
Method in brief: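 NCI-H929 myeloma cells (RPMI-1640, 10% FBS, 0.05 mM 2-mercaptoethanol) seeded at 30% confluency and dosed the next day. After 72 h, WST-1 reagent added and absorbance at 450 nm read. IC50 from nonlinear log(inhibitor) versus response fit.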

TMD8 = assay: Antitumor activity against human TMD8 cells xenografted in CB-17/IcrCri SCID mouse assessed as tumor growth inhibition at 50 mg/kg, ip qd for 14 days measured during compound dosing; assay type: functional, organism-based
Method in brief: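 Female CB-17/IcrCri-scid mice carried subcutaneous TMD8 tumours in the right flank. Dosing began at about 150 mm3 mean tumour volume: 50 mg/kg i.p. once daily for 14 days in 20% PEG 400 / 3% Tween 80 in PBS, with DMSO as control. Calipers twice weekly; volume = length x width² x 0.5. Mean ± SE, n = 6.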

[2] = Toxicity in CB-17/IcrCri SCID mouse xenografted with human TMD8 cells assessed as change in body weight at 50 mg/kg, ip qd for 14 days measured twice weekly during compound dosing; assay type: organism-based; settings: in vivo, 336 h
[3] = Toxicity in CB-17/IcrCri SCID mouse xenografted with human TMD8 cells assessed as adverse effect at 50 mg/kg, ip qd for 14 days; assay type: organism-based; settings: in vivo, 336 h
Method in brief: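 TMD8 subcutaneous xenografts in female CB-17/IcrCri-scid mice dosed i.p. at 50 mg/kg daily for 14 days in 20% PEG 400 / 3% Tween 80 in PBS, starting at about 150 mm3 tumours. Animals observed daily for signs of morbidity or mortality.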

CWR22R = assay: Antiproliferative activity against human 22Rv1 cells after 72 hrs by CelTiter-Glo reagent-based luminescence assay; assay type: functional; settings: 22Rv1, 72 h
Method in brief: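 22Rv1 cells, 15,000 per well, exposed to compound at indicated concentrations for 72 hr. Viability read by CellTiter-Glo luminescence; relative growth versus DMSO-treated control. IC50 from nonlinear log(inhibitor) versus response fit.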

[4] = molecular target: T1, Protein cereblon/Bromodomain-containing protein 4; assay: Induction of CRBN-mediated BRD4 degradation in human 22RV1 cells in presence of proteasome inhibitor bortezomib by immunoblotting analysis; assay type: cell-based
[5] = molecular target: T1, Protein cereblon/Bromodomain-containing protein 4; assay: Induction of CRBN-mediated BRD4 degradation in human 22RV1 cells in presence of neddylation inhibitor MLN4924 by immunoblotting analysis; assay type: cell-based
[6] = molecular target: Bromodomain-containing protein 4 (Homo sapiens) (UniProt O60885); assay: Induction of BRD4 degradation in CRBN knockdown human 22RV1 cells by immunoblotting analysis
Method in brief: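 22Rv1 cells transfected with CRBN siRNA or negative-control siRNA using RNAiMAX. After 48 h, degrader added for 12 h. Lysates in HEPES/Triton X-100 buffer with protease inhibitor, then SDS-PAGE and immunoblot.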

[7] = molecular target: T1, Protein cereblon/Bromodomain-containing protein 4; assay: Induction of CRBN-mediated BRD4 degradation in human 22RV1 cells in presence of JQ1 by immunoblotting analysis; assay type: cell-based
[8] = molecular target: T1, Protein cereblon/Bromodomain-containing protein 4; assay: Induction of CRBN-mediated BRD4 degradation in human 22RV1 cells in presence of TD-106 by immunoblotting analysis; assay type: cell-based
[9] = molecular target: Protein cereblon/Bromodomain-containing protein 3 (Homo sapiens) (UniProt Q15059+Q96SW2); assay: Induction of CRBN-mediated BRD3 degradation in human 22RV1 cells up to 1000 nM measured after 24 hrs by immunoblotting analysis; assay type: cell-based
Sequence of Protein cereblon/Bromodomain-containing protein 3 (Homo sapiens) (Q15059 2-726 limits assumed): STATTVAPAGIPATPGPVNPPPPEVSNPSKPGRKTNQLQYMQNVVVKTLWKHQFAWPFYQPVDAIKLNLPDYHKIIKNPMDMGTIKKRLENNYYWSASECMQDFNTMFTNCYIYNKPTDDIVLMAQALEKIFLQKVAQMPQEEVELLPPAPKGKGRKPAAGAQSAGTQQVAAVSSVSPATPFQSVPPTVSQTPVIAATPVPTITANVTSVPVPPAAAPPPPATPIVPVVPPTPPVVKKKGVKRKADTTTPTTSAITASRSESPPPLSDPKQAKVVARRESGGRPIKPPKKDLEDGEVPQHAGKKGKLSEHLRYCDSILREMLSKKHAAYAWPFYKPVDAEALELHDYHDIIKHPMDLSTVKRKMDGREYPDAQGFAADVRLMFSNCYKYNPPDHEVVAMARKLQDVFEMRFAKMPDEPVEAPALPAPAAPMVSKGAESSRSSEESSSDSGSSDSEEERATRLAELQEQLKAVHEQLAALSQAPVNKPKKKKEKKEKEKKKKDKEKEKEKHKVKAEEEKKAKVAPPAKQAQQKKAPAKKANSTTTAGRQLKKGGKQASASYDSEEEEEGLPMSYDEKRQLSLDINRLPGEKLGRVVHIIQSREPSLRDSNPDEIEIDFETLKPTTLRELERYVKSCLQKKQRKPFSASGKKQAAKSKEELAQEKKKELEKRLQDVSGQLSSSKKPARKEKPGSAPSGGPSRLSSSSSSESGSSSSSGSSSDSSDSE
Sequence of Protein cereblon/Bromodomain-containing protein 3 (Homo sapiens) (Q96SW2 whole entry partner): as the sequence (Q96SW2 whole entry, looked up, other chains not shown) above
Method in brief: (§1)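 22Rv1 prostate cancer cells (RPMI-1640, 10% FBS) given a 24 h dose titration. Lysates in HEPES/Triton X-100 buffer with protease inhibitor, then SDS-PAGE, nitrocellulose transfer and immunoblot.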

[10] = molecular target: Protein cereblon/Bromodomain-containing protein 2 (Homo sapiens) (UniProt P25440+Q96SW2); assay: Induction of CRBN-mediated BRD2 degradation in human 22RV1 cells up to 1000 nM measured after 24 hrs by immunoblotting analysis; assay type: cell-based; method in brief: as §1
Sequence of Protein cereblon/Bromodomain-containing protein 2 (Homo sapiens) (P25440 whole entry, looked up): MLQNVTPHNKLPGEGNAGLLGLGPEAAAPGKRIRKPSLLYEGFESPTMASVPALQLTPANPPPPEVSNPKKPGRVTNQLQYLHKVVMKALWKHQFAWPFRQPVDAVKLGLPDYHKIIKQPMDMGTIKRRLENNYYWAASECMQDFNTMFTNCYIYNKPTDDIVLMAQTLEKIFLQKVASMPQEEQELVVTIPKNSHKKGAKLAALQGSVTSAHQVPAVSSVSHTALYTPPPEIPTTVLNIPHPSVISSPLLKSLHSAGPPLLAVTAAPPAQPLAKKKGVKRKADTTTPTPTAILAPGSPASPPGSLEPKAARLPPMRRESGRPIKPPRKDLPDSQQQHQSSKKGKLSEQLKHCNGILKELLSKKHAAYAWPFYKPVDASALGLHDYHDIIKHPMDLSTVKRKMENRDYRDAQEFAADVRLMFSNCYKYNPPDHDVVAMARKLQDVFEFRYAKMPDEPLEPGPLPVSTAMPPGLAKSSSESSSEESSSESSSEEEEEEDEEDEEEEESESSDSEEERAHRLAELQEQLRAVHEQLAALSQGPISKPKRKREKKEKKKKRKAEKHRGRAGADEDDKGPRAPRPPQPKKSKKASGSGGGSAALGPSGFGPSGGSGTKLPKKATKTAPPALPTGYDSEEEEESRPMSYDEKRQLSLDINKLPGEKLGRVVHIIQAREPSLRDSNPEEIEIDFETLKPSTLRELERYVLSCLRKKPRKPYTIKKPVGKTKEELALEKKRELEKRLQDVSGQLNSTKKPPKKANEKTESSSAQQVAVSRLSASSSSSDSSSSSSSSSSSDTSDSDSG
Sequence of Protein cereblon/Bromodomain-containing protein 2 (Homo sapiens) (Q96SW2 whole entry, looked up): as the sequence (Q96SW2 whole entry, looked up, other chains not shown) above

[11] = molecular target: T1, Protein cereblon/Bromodomain-containing protein 4; assay: Induction of Xpress-tagged CRBN (unknown origin)/FALG-tagged BRD4 (unknown origin) protein-protein interaction by immunoblotting analysis; assay type: protein assay
Method in brief: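 Cells co-transfected with Xpress-CRBN and FLAG-BRD4 using X-tremeGENE HP. Lysates incubated with anti-FLAG magnetic beads, 4 °C for 3 h. Beads washed in lysis buffer and 500 mM NaCl wash buffer, eluted in SDS sample buffer, and immunoblotted.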

[12] = molecular target: Protein cereblon/Zinc finger protein Aiolos (Homo sapiens) (UniProt Q96SW2+Q9UKT9); assay: Induction of CRBN ubiquitin ligase-mediated IKZF3 degradation in human U266 cells up to 10 uM measured after 12 hrs by immunoblotting analysis
Sequence of Protein cereblon/Zinc finger protein Aiolos (Homo sapiens) (Q96SW2 whole entry, looked up): as the sequence (Q96SW2 whole entry, looked up, other chains not shown) above
Sequence of Protein cereblon/Zinc finger protein Aiolos (Homo sapiens) (Q9UKT9 whole entry, looked up): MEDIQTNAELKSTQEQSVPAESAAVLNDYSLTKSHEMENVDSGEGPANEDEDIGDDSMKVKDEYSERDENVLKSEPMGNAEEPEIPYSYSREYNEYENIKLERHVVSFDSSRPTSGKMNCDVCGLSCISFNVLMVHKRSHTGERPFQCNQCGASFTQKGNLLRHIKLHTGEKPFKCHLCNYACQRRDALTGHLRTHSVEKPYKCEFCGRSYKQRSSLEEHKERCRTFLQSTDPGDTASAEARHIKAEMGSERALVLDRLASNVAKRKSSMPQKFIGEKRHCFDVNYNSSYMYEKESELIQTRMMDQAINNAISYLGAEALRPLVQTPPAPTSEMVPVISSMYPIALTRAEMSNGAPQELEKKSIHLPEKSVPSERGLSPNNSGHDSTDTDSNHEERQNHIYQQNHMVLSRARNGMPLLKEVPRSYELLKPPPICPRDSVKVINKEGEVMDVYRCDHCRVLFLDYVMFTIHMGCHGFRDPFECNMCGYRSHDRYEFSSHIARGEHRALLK

DC50 [1]: 3.3 nM
Compound: Cc1sc2c(c1C)C(c1ccc(Cl)cc1)=N[C@@H](CC(=O)Nc1ccc(OCCOCCOCCNc3cccc4nnn(C5CCC(=O)NC5=O)c(=O)c34)cc1)c1nnc(C)n1-2 (some centres not stated)

Compound: Nc1cccc2c1C(=O)N(C1CCC(=O)NC1=O)C2=O (configuration not stated) [POMALIDOMIDE]
CC50 (NCI-H929): 35 nM

Compound: Nc1cccc2nnn(C3CCC(=O)NC3=O)c(=O)c12 (configuration not stated)
CC50 (NCI-H929): 39 nM | TGI (TMD8): Active | Activity [2]: Non-Toxic | Activity [3]: Non-Toxic

DC50 [1]: 0.32 nM | Activity [4]: inactive | Activity [5]: inactive | Activity [6]: inactive | Activity [7]: inactive | Activity [8]: inactive | Activity [9]: Active | Activity [10]: Active | Activity [11]: Active | Activity [12]: Active
Compound: Cc1sc2c(c1C)C(c1ccc(Cl)cc1)=N[C@@H](CC(=O)Nc1cccc(OCCOCCOCCNc3cccc4nnn(C5CCC(=O)NC5=O)c(=O)c34)c1)c1nnc(C)n1-2 (some centres not stated)
CC50 (CWR22R): 20.1 nM
